Laboratory results reported in ChEMBL document CHEMBL2331388, “Flavone tetraglycosides and benzyl alcohol glycosides from the Mongolian medicinal plant Dracocephalum ruyschiana” (J Nat Prod, 2013).

test system: Radical scavenging activity; test: Antioxidant activity assessed as DPPH radical scavenging activity after 30 mins by microplate reader; assay type: functional; conditions: not given
Procedure, shortened: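 Modified Mensor method. Sample in absolute MeOH at several concentrations mixed 1:1 with 0.06 mM DPPH in MeOH (100 μL each). Absorbance read at 510 nm at exactly 30 min, then percent inhibition calculated. IC50 taken as the concentration scavenging 50% of DPPH radicals. Triplicate runs. Rutin and Trolox used as reference standards.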

SMILES | IC50 [µg/mL]
Oc1ccc(Cc2ccc(O)cc2)cc1 | > 200
COc1ccc(-c2cc(=O)c3c(O)cc(O[C@@H]4O[C@H](CO[C@@H]5O[C@@H](C)[C@H](O)[C@@H](O)[C@H]5O)[C@@H](O)[C@H](O)[C@H]4O[C@@H]4O[C@H](CO)[C@@H](O)[C@H](O)[C@H]4O[C@@H]4O[C@H](CO)[C@@H](O)[C@H](O)[C@H]4O)cc3o2)cc1 | > 200
COc1ccc(-c2cc(=O)c3c(O)cc(O[C@@H]4O[C@H](CO[C@@H]5O[C@@H](C)[C@H](O)[C@@H](O)[C@H]5O)[C@@H](O)[C@H](O)[C@H]4O[C@@H]4O[C@H](CO)[C@@H](O)[C@H](OC(C)=O)[C@H]4O[C@@H]4O[C@H](CO)[C@@H](O)[C@H](O)[C@H]4O)cc3o2)cc1 | > 200
COc1ccc(-c2cc(=O)c3c(O)cc(O[C@@H]4O[C@H](CO[C@@H]5O[C@@H](C)[C@H](O)[C@@H](O)[C@H]5O)[C@@H](O)[C@H](O)[C@H]4O[C@@H]4O[C@H](COC(C)=O)[C@@H](O)[C@H](O)[C@H]4O[C@@H]4O[C@H](CO)[C@@H](O)[C@H](O)[C@H]4O)cc3o2)cc1 | > 200
COc1ccc(-c2cc(=O)c3c(O)cc(O[C@@H]4O[C@H](CO[C@@H]5O[C@@H](C)[C@H](O)[C@@H](O)[C@H]5O)[C@@H](O)[C@H](O)[C@H]4O[C@@H]4O[C@H](COC(C)=O)[C@@H](O)[C@H](O)[C@H]4O[C@@H]4O[C@H](CO)[C@@H](O)[C@H](O)[C@H]4O)cc3o2)cc1O | > 200
CC(=O)OC[C@H]1O[C@@H](O[C@H]2[C@H](Oc3cc(O)c4c(=O)cc(-c5ccc(O)cc5)oc4c3)O[C@H](CO[C@@H]3O[C@@H](C)[C@H](O)[C@@H](O)[C@H]3O)[C@@H](O)[C@@H]2O)[C@H](O[C@@H]2O[C@H](CO)[C@@H](O)[C@H](O)[C@H]2O)[C@@H](O)[C@@H]1O | > 200
COc1ccc(-c2cc(=O)c3c(O)cc(O[C@@H]4O[C@H](CO[C@@H]5O[C@@H](C)[C@H](O)[C@@H](O)[C@H]5O)[C@@H](O)[C@H](O)[C@H]4O[C@@H]4O[C@H](CO)[C@@H](O)[C@H](O)[C@H]4O[C@@H]4O[C@H](CO)[C@@H](O)[C@H](O)[C@H]4O)cc3o2)cc1O | > 200
C[C@@H]1O[C@@H](OC[C@H]2O[C@@H](OCc3ccccc3)[C@H](O)[C@@H](O)[C@@H]2O)[C@H](OC(=O)/C=C/c2ccc(O)cc2)[C@H](O)[C@H]1O | > 200
C[C@@H]1O[C@@H](OC[C@H]2O[C@@H](OCc3ccccc3)[C@H](O)[C@@H](O)[C@@H]2O)[C@H](OC(=O)/C=C\c2ccc(O)cc2)[C@H](O)[C@H]1O | > 200
C[C@@H]1O[C@@H](OC[C@H]2O[C@@H](OCc3ccccc3)[C@H](O)[C@@H](O)[C@@H]2O)[C@H](O)[C@H](O)[C@H]1OC(=O)/C=C/c1ccc(O)cc1 | > 200
C[C@@H]1O[C@@H](OC[C@H]2O[C@@H](Oc3ccc(COC(=O)c4ccccc4)cc3)[C@H](O)[C@@H](O)[C@@H]2O)[C@H](O)[C@H](O)[C@H]1O | > 200
CC(O)(CC(=O)O)CC(=O)OCc1ccc(O[C@@H]2O[C@H](CO)[C@@H](O)[C@H](O)[C@H]2O)cc1 (stereo partly specified) | > 200
COc1cc([C@H]2Oc3c(OC)cc(CCCO)cc3[C@@H]2CO)ccc1O[C@@H]1O[C@H](CO)[C@@H](O)[C@H](O)[C@H]1O | > 200
O=C(O)/C=C\c1ccc(O)cc1 | > 200
O=Cc1ccc(O)cc1 [4-HYDROXYBENZALDEHYDE] | > 200
O=c1c(O[C@@H]2O[C@H](CO)[C@@H](O)[C@H](O)[C@H]2O)c(-c2ccc(O)cc2)oc2cc(O)cc(O)c12 [ASTRAGALIN] | > 200
O=C(O)/C=C/c1ccc(O)cc1 [COUMARIC ACID] | > 200
C[C@@H]1O[C@@H](OC[C@H]2O[C@@H](OCc3ccccc3)[C@H](O)[C@@H](O)[C@@H]2O)[C@H](O)[C@H](O)[C@H]1O [HYDRANGEIFOLIN I] | > 200
COC(=O)/C=C/c1ccc(O)cc1 [METHYL P-HYDROXYCINNAMATE] | > 200

same assay, conditions: read-out: IC50

SMILES | IC50 [µM]
OC[C@H]1O[C@@H](OCc2ccccc2)[C@H](O)[C@@H](O)[C@@H]1O | 223
O=C(/C=C/c1ccc(O)cc1)O[C@@H]1C[C@](O)(C(=O)O)C[C@@H](OC(=O)/C=C/c2ccc(O)c(O)c2)[C@H]1O | 57.4
O=C(/C=C/c1ccc(O)c(O)c1)O[C@@H]1C[C@](O)(C(=O)O)C[C@@H](OC(=O)/C=C/c2ccc(O)c(O)c2)[C@H]1O | 32.4
O=C(/C=C/c1ccc(O)c(O)c1)O[C@@H]1[C@H](O)C[C@@](O)(C(=O)O)C[C@H]1OC(=O)/C=C/c1ccc(O)c(O)c1 | 28.9
COc1cc([C@H]2Oc3c(OC)cc(CCCO)cc3[C@@H]2CO[C@@H]2O[C@H](CO)[C@@H](O)[C@H](O)[C@H]2O)ccc1O | 284
O=C(/C=C/c1ccc(O)c(O)c1)O[C@@H]1C[C@](O)(C(=O)O)C[C@@H](O)[C@H]1O [CHLOROGENIC ACID] | 45.5
C=CCc1ccc(O[C@@H]2O[C@H](CO)[C@@H](O)[C@H](O)[C@H]2O)c(OC)c1 [CITRUSIN C] | 328
COc1cc(/C=C/C(=O)O)ccc1O [FERULATE] | 62.4
O=c1c(O[C@@H]2O[C@H](CO)[C@@H](O)[C@H](O)[C@H]2O)c(-c2ccc(O)c(O)c2)oc2cc(O)cc(O)c12 [ISOQUERCETIN] | 60.6
O=C(O)[C@H]1O[C@@H](Oc2c(-c3ccc(O)c(O)c3)oc3cc(O)cc(O)c3c2=O)[C@H](O)[C@@H](O)[C@@H]1O [QUERCETIN GLUCURONIDE] | 37.2
C[C@@H]1O[C@@H](OC[C@H]2O[C@@H](Oc3c(-c4ccc(O)c(O)c4)oc4cc(O)cc(O)c4c3=O)[C@H](O)[C@@H](O)[C@@H]2O)[C@H](O)[C@H](O)[C@H]1O [RUTIN] | 38.7
Cc1c(C)c2c(c(C)c1O)CCC(C)(C(=O)O)O2 (stereo unspecified) [TROLOX] | 25.9
